The values below come from ChEMBL document CHEMBL1137328, “5-pyrrolidinylsulfonyl isatins as a potential tool for the molecular imaging of caspases in apoptosis” (J Med Chem, 2006).

SMILES strings stand for the structures. Calls of active or inactive are those of the source. The calls are words filed in the database; no cut-off is given here.

A word on the IC50: it is the concentration that inhibits the measured activity by half. Read a high IC50 as lower potency. What is called Ki is the dissociation constant of the complex between target and ligand, obtained from inhibition or displacement. A low value points to tighter binding.

One test has as its target T1, Caspase-7 (Homo sapiens, UniProt P55210).
T1 sequence (P55210 whole entry): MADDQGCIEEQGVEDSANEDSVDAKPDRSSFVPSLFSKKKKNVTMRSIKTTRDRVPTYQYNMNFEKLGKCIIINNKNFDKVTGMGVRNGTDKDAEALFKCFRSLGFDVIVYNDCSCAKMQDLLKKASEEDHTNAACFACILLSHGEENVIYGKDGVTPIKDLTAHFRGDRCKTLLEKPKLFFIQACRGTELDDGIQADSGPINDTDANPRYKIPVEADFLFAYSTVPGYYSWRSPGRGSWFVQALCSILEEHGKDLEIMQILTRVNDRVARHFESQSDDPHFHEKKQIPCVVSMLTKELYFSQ
The test is described as follows: Inhibition of caspase 7. Put shortly: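 Inhibitor in DMSO (final 5 pM–500 µM, single doses) preincubated 10 min, then Ac-DEVD-AMC (final 10 µM) reacted 10 min. Cleaved AMC quantified by fluorescence; IC50 by nonlinear regression.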

In another test the target is Caspase-8 (Homo sapiens, UniProt Q14790). The test is described as follows: Inhibition of caspase 8. In outline:
(§1)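 Recombinant human caspase-1, -6 or -8 at 0.5 units per assay, preincubated 10 min at 37 °C with compound in DMSO at single doses from 5 pM to 500 µM. Fluorogenic AMC substrate then added at 10 µM final (caspase-1 Ac-YVAD-AMC, caspase-6 Ac-VEID-AMC, caspase-8 Ac-IETD-AMC) for a further 10 min. Read-out was AMC fluorescence. IC50 taken by nonlinear regression.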

Test [1] has as its target T2, Caspase-3 (Homo sapiens, UniProt P42574).
T2 sequence (P42574 whole entry): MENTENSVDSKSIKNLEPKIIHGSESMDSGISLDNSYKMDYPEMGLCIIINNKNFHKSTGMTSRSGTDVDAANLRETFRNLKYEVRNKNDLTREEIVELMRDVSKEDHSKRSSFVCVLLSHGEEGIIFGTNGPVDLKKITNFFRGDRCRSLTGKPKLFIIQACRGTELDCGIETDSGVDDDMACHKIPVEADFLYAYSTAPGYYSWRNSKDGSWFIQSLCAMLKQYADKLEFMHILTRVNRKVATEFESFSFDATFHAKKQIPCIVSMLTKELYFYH
The test is described as follows: Inhibition of caspase 3 in neutrophils.

The target in test [2] is T2, Caspase-3. The test is described as follows: Binding affinity to human caspase 3. Put shortly: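 Recombinant full-length human caspase-3 (1 unit/assay, 0.5 pM) preincubated 10 min at 37 °C with isatin in DMSO (single doses, 5 pM–500 µM) in 25 mM HEPES pH 7.5, 0.1% CHAPS, 50 mM KCl, 5 mM β-mercaptoethanol. Ac-DEVD-AMC (10 µM final) then added for 10 min. IC50 by nonlinear regression, converted to Ki = IC50/(1+[S]/KM). Mean of three assays.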

The target in the next test is T3, Caspase-1 (Homo sapiens, UniProt P29466).
T3 sequence (P29466 whole entry): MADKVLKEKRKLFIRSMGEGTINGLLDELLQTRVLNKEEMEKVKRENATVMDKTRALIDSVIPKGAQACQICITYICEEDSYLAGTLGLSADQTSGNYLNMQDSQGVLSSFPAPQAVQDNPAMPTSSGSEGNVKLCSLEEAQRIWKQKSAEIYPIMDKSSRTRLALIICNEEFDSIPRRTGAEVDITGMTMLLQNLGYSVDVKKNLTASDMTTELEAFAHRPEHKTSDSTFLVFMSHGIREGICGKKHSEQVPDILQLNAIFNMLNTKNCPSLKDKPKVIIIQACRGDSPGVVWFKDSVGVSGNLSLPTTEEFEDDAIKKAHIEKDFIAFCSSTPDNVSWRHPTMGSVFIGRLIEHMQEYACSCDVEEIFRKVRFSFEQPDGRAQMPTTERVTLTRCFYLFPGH
The test is described as follows: Inhibition of caspase 1. Put shortly:
as §1

For test [3], the target named is T2, Caspase-3. The test is described as follows: Inhibition of caspase 3. Put shortly: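 Recombinant human caspases (0.5 units/assay) preincubated 10 min at 37 °C with isatin in DMSO (single doses, 5 pM–500 µM). The buffer for all was 0.1% CHAPS, 100 mM NaCl, 2 mM EDTA, 10% sucrose, with 20 mM HEPES pH 7.4. Caspase-1 used 100 mM HEPES and β-mercaptoethanol, and caspase-7 used β-mercaptoethanol. AMC substrates at 10 µM for 10 min: YVAD (caspase-1), DEVD (caspase-3/-7), VEID (caspase-6), IETD (caspase-8). IC50 by nonlinear regression.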

The target of another test is T4, Caspase-6 (Homo sapiens, UniProt P55212).
T4 sequence (P55212 whole entry): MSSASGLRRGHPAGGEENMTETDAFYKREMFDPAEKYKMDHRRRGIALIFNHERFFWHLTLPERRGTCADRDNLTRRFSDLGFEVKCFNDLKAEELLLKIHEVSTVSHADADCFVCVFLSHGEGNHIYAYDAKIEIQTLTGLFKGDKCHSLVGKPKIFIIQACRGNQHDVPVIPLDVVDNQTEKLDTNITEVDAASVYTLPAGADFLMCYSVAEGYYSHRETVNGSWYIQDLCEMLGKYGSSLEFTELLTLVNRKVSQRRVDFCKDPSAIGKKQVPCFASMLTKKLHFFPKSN
In words: Inhibition of caspase 6. Put shortly:
as §1

Test [4] has as its system HUVEC. The test is described as follows: Inhibition of caspase 3 processing in apoptotic HUVEC at 10 uM. Type of test: functional, cell-based. As to conditions: Homo sapiens. In outline: (§2)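 HUVEC grown on gelatin-coated dishes in RPMI-1640 with 15% calf serum, heparin and pituitary extract. Cells were preincubated 30 min with compound. Apoptosis was then induced by growth-factor withdrawal (RPMI-1640 alone), with compound present, for 8 h at 37 °C. Lysates (30 µg) were run on 15% SDS-PAGE Western blots for processed caspase-3 (p17/p12), caspase-8, caspase-9, cleaved PARP ([…]) and lamin A/C. Z-VAD-fmk served as full-inhibition control and β-actin as loading control.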

Test [5] deals with HUVEC. The test is described as follows: Inhibition of caspase 8 processing in apoptotic HUVEC at 50 uM. It is filed as functional, cell-based. The note with it: Homo sapiens. In outline: as §2
The test system of test [6] is HUVEC. In words: Inhibition of caspase 8 processing in apoptotic HUVEC at 100 uM. It is filed as functional, cell-based. As to conditions: Homo sapiens. Put shortly: as §2
For test [7], the system named is HUVEC. In words: Inhibition of caspase 9 processing in apoptotic HUVEC at 50 uM. Type of test: functional, cell-based. The note with it: Homo sapiens. Put shortly: as §2
The test system of test [8] is HUVEC. The test is described as follows: Inhibition of caspase 9 processing in apoptotic HUVEC at 100 uM. Type of test: functional, cell-based. As to conditions: Homo sapiens. Put shortly:
as §2

Test [9] deals with HUVEC. In words: Inhibition of PARP cleavage in apoptotic HUVEC at 100 uM. Type of test: functional, cell-based. As to conditions: Homo sapiens. In outline: as §2
For test [10], the system named is HUVEC. The test is described as follows: Inhibition of lamin A/C cleavage in apoptotic HUVEC at 100 uM. The note with it: Homo sapiens. It is filed as functional, cell-based. In outline: as §2

Chain of Caspase-8 (Q14790 217-374 limits assumed): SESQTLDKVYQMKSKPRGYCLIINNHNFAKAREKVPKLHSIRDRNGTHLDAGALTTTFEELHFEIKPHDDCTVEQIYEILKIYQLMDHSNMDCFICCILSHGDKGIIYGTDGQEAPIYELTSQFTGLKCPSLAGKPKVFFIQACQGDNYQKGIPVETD
Chain of Caspase-8 (Q14790 385-479 limits assumed): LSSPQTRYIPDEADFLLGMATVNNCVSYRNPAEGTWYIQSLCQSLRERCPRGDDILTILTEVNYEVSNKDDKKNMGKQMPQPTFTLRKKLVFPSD

As to `CN1C(=O)C(=O)c2cc(S(=O)(=O)N3CCC[C@H]3COc3ccccc3)ccc21`, the IC50 was 190 nM against Caspase-7; greater than 500000 nM on Caspase-8; 10000 nM against Caspase-3 [1]; greater than 500000 nM against Caspase-1; 114 nM against Caspase-3 [3]; greater than 500000 nM at Caspase-6. The Ki at Caspase-3 [2] was 56.1 nM.

Turning to `COC[C@@H]1CCCN1S(=O)(=O)c1ccc2c(c1)C(=O)C(=O)N2Cc1ccc(OCCF)cc1`, the IC50 on Caspase-7 is 93.3 nM; against Caspase-8, greater than 25000 nM; on Caspase-1 it was greater than 25000 nM; against Caspase-3 [3] it was 36.4 nM; on Caspase-6, greater than 25000 nM. Moreover, the result in the test on HUVEC [4], in the test on HUVEC [5], in the test with HUVEC [6], in the test with HUVEC [7], with HUVEC [8] and in the test on HUVEC [9] was Active. Besides, in the test with HUVEC [10], the result was Active. This molecule showed a Ki on Caspase-3 [2] of 17.9 nM.
